Measured values of several laboratories.
Each line is one published result; the experiments were not run side by side.
Target: Mitogen-activated protein kinase kinase kinase kinase 2 (MAP4K2, Homo sapiens, UniProt Q12851)
Sequence (Q12851 1-820, as in one of the studies): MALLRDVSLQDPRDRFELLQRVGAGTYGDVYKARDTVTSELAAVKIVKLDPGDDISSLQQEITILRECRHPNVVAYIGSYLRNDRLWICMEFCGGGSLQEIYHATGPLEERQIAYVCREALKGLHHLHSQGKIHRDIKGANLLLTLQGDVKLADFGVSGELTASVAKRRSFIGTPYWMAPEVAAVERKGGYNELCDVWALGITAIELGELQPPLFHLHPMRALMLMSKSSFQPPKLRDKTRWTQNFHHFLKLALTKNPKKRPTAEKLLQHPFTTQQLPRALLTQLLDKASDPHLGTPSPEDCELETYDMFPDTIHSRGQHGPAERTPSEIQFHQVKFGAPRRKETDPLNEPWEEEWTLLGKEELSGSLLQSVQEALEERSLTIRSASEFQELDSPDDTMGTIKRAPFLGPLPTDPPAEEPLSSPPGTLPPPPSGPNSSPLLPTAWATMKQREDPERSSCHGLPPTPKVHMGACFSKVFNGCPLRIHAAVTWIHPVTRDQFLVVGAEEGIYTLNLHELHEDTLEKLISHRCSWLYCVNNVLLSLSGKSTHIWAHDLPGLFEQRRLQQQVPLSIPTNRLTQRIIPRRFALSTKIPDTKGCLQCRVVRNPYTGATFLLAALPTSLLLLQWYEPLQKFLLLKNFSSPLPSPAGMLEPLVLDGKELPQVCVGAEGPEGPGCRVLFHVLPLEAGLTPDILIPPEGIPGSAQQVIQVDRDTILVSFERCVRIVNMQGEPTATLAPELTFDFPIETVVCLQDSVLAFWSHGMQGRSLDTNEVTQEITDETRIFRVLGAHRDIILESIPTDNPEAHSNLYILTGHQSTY

SMILES	assay	setting	remaining binding
COc1cnc(Nc2cccc(S(N)(=O)=O)c2)nc1N1CCN(c2ccccc2)CC1	binding, competition with immobilised ligand	1 µM	78%
Nc1ncc2c(n1)-c1c([nH]c3ccc(C#CC4CC4)cc13)CCCC2	binding, competition with immobilised ligand	1 µM	84%
O=C(c1ccc(Nc2ncc(Cl)c(-c3ccc(Cl)s3)n2)cc1)N1CCC(N2CCCC2)CC1	binding, competition with immobilised ligand	1 µM	15%
CN(CCCC(F)(F)F)c1nccc(-c2cnn3ncccc23)n1	binding	1 µM	100%
CN(C(=O)c1ccccc1)c1cc(N(C)c2ccc3c(c2)CCc2ccc(C(=O)NCCN4CCOCC4)cc2C3=O)ccc1F	cell-free assay, competition with immobilised ligand	1 µM	97%
FC(F)(F)Oc1cccc(-c2cnc3ccc(-c4ccncc4)nn23)c1	cell-free assay, competition with immobilised ligand	5 µM	17%
c1cnn2ncc(-c3ccnc(N4CCC45COC5)n3)c2c1	binding	1 µM	70%
O=C(NCc1ncc(C(F)(F)F)cc1Cl)c1ccc2c(c1)C1(CCS(=O)(=O)CC1)[C@@H](C1CC1)N2S(=O)(=O)c1ccc(F)cc1	cell-free assay, competition with immobilised ligand	1 µM	91%
CCN1CCN(Cc2ccc(C(=O)Nc3ccc(C)c(Oc4ccc5c(c4)CC(=O)N5)c3)cc2C(F)(F)F)CC1	binding, competition with immobilised ligand	1 µM	100%
O=C(c1ccc(Nc2nccc(-c3cc4ccccc4s3)n2)cc1)N1CCC(N2CCCC2)CC1	binding, competition with immobilised ligand	1 µM	52%
C[C@@H](c1ccc(-n2cnc3c(N)ncnc32)cc1)N1CCc2nn(C)c(Cc3ccccc3)c2C1=O	binding, competition with immobilised ligand	0.1 µM	100%
CN(C)c1nccc(-c2cnc3ncccn23)n1	binding	1 µM	54%
C[C@H](c1cccc(C#N)c1)n1cc(Cl)cc(C(N)=O)c1=N	cell-free assay, competition with immobilised ligand	1 µM	99%
C[C@H]1CCN(c2nccc(-c3cnn4ncccc34)n2)C1	binding	1 µM	71%
O=C(NC[C@@H]1[C@H]2CN(C(=O)OCc3cc(C(F)(F)F)cc(C(F)(F)F)c3)C[C@@H]12)c1ccc2[nH]nnc2c1	cell-free assay, competition with immobilised ligand	1 µM	92%
O=C(NCCCN1CCOCC1)c1ccc(Nc2nccc(-c3cc4ccccc4s3)n2)cc1	binding, competition with immobilised ligand	1 µM	73%
N[C@@H]1CCN(c2nccc(-c3cnn4ncccc34)n2)C1	binding	1 µM	100%
CN(C)c1ncnc(-c2ccc3nc(Nc4cc(CN5CCN(C(=O)CC(F)(F)F)CC5)ccn4)[nH]c3c2)c1Cl	cell-free assay, competition with immobilised ligand	1 µM	69%
CN(C)c1nccc(-c2cnn3ncccc23)n1	binding	1 µM	100%
O=C(Nc1cnc(Oc2ccc(F)cc2)nc1)N1CCc2ncccc2[C@@H]1c1ccc(F)cc1	cell-free assay, competition with immobilised ligand	1 µM	100%
CN(c1nccc(-c2cnn3ncccc23)n1)C1CC1	binding	1 µM	100%
O=C(Nc1c[nH]nc1C(=O)NC1CCNCC1)c1cc(F)cc(F)c1	binding, competition with immobilised ligand	1 µM	69%
